Data as given in ChEMBL document CHEMBL1122854, “Novel bis[1,6-dihydro-6,6-dimethyl-1,3,5-triazine-2,4-diamines] as antitrypanosomal agents” (1985).

How the values were obtained:
Assay type in all cases: functional
[1] = tested on: Mus musculus; test: Antitrypanosomal activity was evaluated against Trypanosoma rhodesiense infections in mice, at dose 106 mg/kg, administered subcutaneously;Toxic; details: route subcutaneous
How it was run: (§1)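 IUR/HA Swiss mice (six weeks old, 30-32 g) infected i.p. with Wellcome CT strain T. rhodesiense. A single subcutaneous dose in peanut oil was given about 2 h after inoculation, with five mice per dose level. Positive control was stilbamidine or 2-hydroxystilbamidine isethionate at 40 mg/kg. Deaths before day 4 were scored toxic, and 30-day survivors cured.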

[2] = tested on: Mus musculus; test: Antitrypanosomal activity was evaluated against Trypanosoma rhodesiense infections in mice, at dose 424 mg/kg, administered subcutaneously; Cures; details: route subcutaneous; how it was run: as §1
[3] = tested on: Trypanosoma brucei rhodesiense; test: Anti-trypanosomal activity against Trypanosoma rhodesiense infections in mice, 26 mg/kg administered subcutaneously; details: route subcutaneous
How it was run: (§2)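 Six-week-old IUR/HA Swiss mice (30-32 g), 5 per dose, infected ip with 0.5 mL of a 1:50 000 dilution of heparinized heart blood from donor mice infected 3 days before (Wellcome CT strain). Single sc dose in peanut oil about 2 h post-inoculation. Deaths before day 4 counted toxic. ΔMST versus untreated controls; survivors at 30 days counted cured.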

[4] = tested on: Mus musculus; test: Antitrypanosomal activity was evaluated against Trypanosoma rhodesiense infections in mice, at dose 26 mg/kg, administered subcutaneously;Cures; details: route subcutaneous; how it was run: as §1
[5] = tested on: Mus musculus; test: (§3) Antitrypanosomal activity was evaluated against Trypanosoma rhodesiense infections in mice, at dose 212 mg/kg, administered subcutaneously; details: route subcutaneous; how it was run: as §1
[6] = tested on: Trypanosoma brucei rhodesiense; test: Antitrypanosomal activity was evaluated against Trypanosoma rhodesiense infections in mice, at dose 53 mg/kg, administered subcutaneously; details: route subcutaneous; how it was run: as §2
[7] = tested on: Mus musculus; test: Antitrypanosomal activity was evaluated against Trypanosoma rhodesiense infections in mice, at dose 53 mg/kg, administered subcutaneously;Cures; details: route subcutaneous; how it was run: as §1
[8] = tested on: Trypanosoma brucei rhodesiense; test: Antitrypanosomal activity against Trypanosoma rhodesiense infections in mice, 106 mg/kg administered subcutaneously; details: route subcutaneous; how it was run: as §2
[9] = tested on: Mus musculus; test: Antitrypanosomal activity was evaluated against Trypanosoma rhodesiense infections in mice, at dose 6.6 mg/kg, administered subcutaneously;Cures; details: route subcutaneous; how it was run: as §1
[10] = tested on: Mus musculus; test: Antitrypanosomal activity was evaluated against Trypanosoma rhodesiense infections in mice, at dose 1.6 mg/kg, administered subcutaneously;Cures; details: route subcutaneous; how it was run: as §1
[11] = tested on: Mus musculus; test: Antitrypanosomal activity was evaluated against Trypanosoma rhodesiense infections in mice, at dose 106 mg/kg, administered subcutaneously;Cures; details: route subcutaneous; how it was run: as §1
[12] = tested on: Mus musculus; test: Antitrypanosomal activity was evaluated against Trypanosoma rhodesiense infections in mice, at dose 53 mg/kg, administered subcutaneously; Cures; details: route subcutaneous; how it was run: as §1
[13] = tested on: Mus musculus; test: Antitrypanosomal activity was evaluated against Trypanosoma rhodesiense infections in mice, at dose 212 mg/kg, administered subcutaneously;Cures; details: route subcutaneous; how it was run: as §1
[14] = tested on: Mus musculus; test: Antitrypanosomal activity was evaluated against Trypanosoma rhodesiense infections in mice, at dose 13 mg/kg, administered subcutaneously;Cures; details: route subcutaneous; how it was run: as §1
[15] = tested on: Mus musculus; test: Antitrypanosomal activity was evaluated against Trypanosoma rhodesiense infections in mice, at dose 13mg/kg, administered subcutaneously; how it was run: as §2
[16] = tested on: Trypanosoma brucei rhodesiense; test: Antitrypanosomal activity was evaluated against Trypanosoma rhodesiense infections in mice, at dose 26 mg/kg, administered subcutaneously; details: route subcutaneous; how it was run: as §1
[17] = tested on: Mus musculus; test: Antitrypanosomal activity was evaluated against Trypanosoma rhodesiense infections in mice, at dose 3.3 mg/kg, administered subcutaneously; details: route subcutaneous; how it was run: as §2
[18] = tested on: Trypanosoma brucei rhodesiense; test: Antitrypanosomal activity was evaluated against Trypanosoma rhodesiense infections in mice, at dose 106 mg/kg, administered subcutaneously; details: route subcutaneous; how it was run: as §1
[19] = tested on: Mus musculus; test: Antitrypanosomal activity was evaluated against Trypanosoma rhodesiense infections in mice, at dose 6.6 mg/kg, administered subcutaneously; details: route subcutaneous; how it was run: as §2
[20] = tested on: Trypanosoma brucei rhodesiense; test: Antitrypanosomal activity was evaluated against Trypanosoma rhodesiense infections in mice, at dose 1.6 mg/kg, administered subcutaneously; details: route subcutaneous; how it was run: as §2
[21] = tested on: Trypanosoma brucei rhodesiense; test: Antitrypanosomal activity against Trypanosoma rhodesiense infections in mice, 424 mg/kg administered subcutaneously; details: route subcutaneous; how it was run: as §1
[22] = tested on: Mus musculus; test: Antitrypanosomal activity was evaluated against Trypanosoma rhodesiense infections in mice, at dose 106 mg/kg, administered subcutaneously;cures; details: route subcutaneous; how it was run: as §1
[23] = tested on: Mus musculus; test: Antitrypanosomal activity was evaluated against Trypanosoma rhodesiense infections in mice, at dose 26 mg/kg, administered subcutaneously;cures; details: route subcutaneous; how it was run: as §1
[24] = tested on: Trypanosoma brucei rhodesiense; test: as §3; details: route subcutaneous; how it was run: as §2
[25] = tested on: Mus musculus; test: Antitrypanosomal activity was evaluated against Trypanosoma rhodesiense infections in mice, at dose 212 mg/kg, administered subcutaneously;Toxic; details: route subcutaneous; how it was run: as §1
[26] = tested on: Mus musculus; test: (§4) Antitrypanosomal activity was evaluated against Trypanosoma rhodesiense infections in mice, at dose 424 mg/kg, administered orally; details: route oral
How it was run: (§5)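 Oral dosing of IUR/HA Swiss mice (six weeks old, 30-32 g) infected i.p. with Wellcome CT strain T. rhodesiense, with five mice per dose level. Survival was followed for 30 days. Deaths before day 4 were counted as toxic and 30-day survivors as cured. ΔMST is the difference in mean survival time between treated and control mice.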

[27] = tested on: Mus musculus; test: Antitrypanosomal activity was evaluated against Trypanosoma rhodesiense infections in mice, at dose 106 mg/kg, administered orally;Toxic; how it was run: as §5
[28] = tested on: Mus musculus; test: Antitrypanosomal activity was evaluated against Trypanosoma rhodesiense infections in mice, at dose 26 mg/kg, administered orally; details: route oral
[29] = tested on: Mus musculus; test: Antitrypanosomal activity was evaluated against Trypanosoma rhodesiense infections in mice, at dose 106 mg/kg, administered orally; details: route oral
[30] = tested on: Mus musculus; test: Antitrypanosomal activity was evaluated against Trypanosoma rhodesiense infections in mice, at dose 424 mg/kg, administered subcutaneously;Toxic; details: route subcutaneous; how it was run: as §1
[31] = tested on: Trypanosoma brucei rhodesiense; test: Antitrypanosomal activity against Trypanosoma rhodesiense infections in mice, 3.3 mg/kg administered subcutaneously; details: route subcutaneous; how it was run: as §2
[32] = tested on: Mus musculus; test: as §3; details: route subcutaneous; how it was run: as §2; remark: listed apart in the source
[33] = tested on: Mus musculus; test: Antitrypanosomal activity was evaluated against Trypanosoma rhodesiense infections in mice, at dose 106 mg/kg, administered subcutaneously; Cures; details: route subcutaneous; how it was run: as §1
[34] = tested on: Trypanosoma brucei rhodesiense; test: Antitrypanosomal activity was evaluated against Trypanosoma rhodesiense infections in mice, at dose 424 mg/kg, administered subcutaneously; details: route subcutaneous; how it was run: as §2
[35] = tested on: Mus musculus; test: as §4; details: route oral; remark: listed apart in the source
[36] = tested on: Mus musculus; test: Antitrypanosomal activity was evaluated against Trypanosoma rhodesiense infections in mice, at dose 424 mg/kg, administered subcutaneously;Cures; details: route subcutaneous; how it was run: as §1
[37] = tested on: Mus musculus; test: Antitrypanosomal activity was evaluated against Trypanosoma rhodesiense infections in mice, at dose 212 mg/kg, administered orally; details: route oral
[38] = tested on: Mus musculus; test: Antitrypanosomal activity was evaluated against Trypanosoma rhodesiense infections in mice, at dose 6.6 mg/kg, administered subcutaneously;Toxic; details: route subcutaneous; how it was run: as §1
[39] = tested on: Mus musculus; test: Antitrypanosomal activity was evaluated against Trypanosoma rhodesiense infections in mice, at dose 53 mg/kg, administered orally; details: route oral
[40] = tested on: Mus musculus; test: Antitrypanosomal activity was evaluated against Trypanosoma rhodesiense infections in mice, at dose 26 mg/kg, administered orally;Toxic; details: in the assay text read “administered subcutaneously” for “administered orally”
[41] = tested on: Mus musculus; test: Antitrypanosomal activity was evaluated against Trypanosoma rhodesiense infections in mice, at dose 13 mg/kg, administered subcutaneously;Toxic; details: route subcutaneous; how it was run: as §1

Q: `CC1(C)N=C(N)N=C(N)N1c1ccc(Cc2ccc(N3C(N)=NC(N)=NC3(C)C)cc2)cc1.Cl.Cl` was tested. Which Toxic [1] did it give?
A: 2

Q: And the Cures [2]?
A: 5

Q: What about the “Delta MST” value [3] of the same compound?
A: 4 days

Q: And the Cures [4]?
A: 1

Q: And the Toxic [5]?
A: 5

Q: What about the “Delta MST” value [6] of the same compound?
A: 6.5 days

Q: And the Cures [7]?
A: 2

Q: And the “Delta MST” value [8]?
A: 8 days

Q: Which results are given for `CC1(C)N=C(N)N=C(N)N1c1ccc(/C=C/c2ccc(N3C(N)=NC(N)=NC3(C)C)cc2)cc1.Cl.Cl`?
A: Cures [9]: 3; Cures [10]: 1; Cures [4]: 3; Cures [11]: 3; Cures [12]: 5; Cures [13]: 4; Cures [14]: 5

Q: What does the source list for `CC1(C)N=C(N)N=C(N)N1c1ccc(C(c2ccc(N3C(N)=NC(N)=NC3(C)C)cc2)c2ccc(N3C(N)=NC(N)=NC3(C)C)cc2)cc1.Cl.Cl`?
A: Delta MST [15]: 0.1 days; Toxic [16]: 5; Delta MST [17]: -0.1 days; Toxic [18]: 5; Delta MST [19]: -0.1 days; Delta MST [20]: 0.1 days; Toxic [21]: 5

Q: What does the source list for `Cl.Cl.N=C(N)NC(=N)Nc1ccc(CCc2ccc(NC(=N)N=C(N)N)cc2)cc1`?
A: Cures [22]: 3; Delta MST [3]: 3 days; Cures [23]: 1; Toxic [21]: 5; Delta MST [24]: 12 days; Delta MST [6]: 1.4 days; Delta MST [8]: 8 days; Cures [13]: 2; Toxic [25]: 2

Q: Which Toxic [26] does the source give for `CC1(C)N=C(N)N=C(N)N1c1ccc(Oc2ccc(Oc3ccc(N4C(N)=NC(N)=NC4(C)C)cc3)cc2)cc1.Cl.Cl` here?
A: 5

Q: And the Toxic [27]?
A: 4

Q: What about the “Delta MST” value [28] of the same compound?
A: 0.5 days

Q: What about the “Delta MST” value [29] of the same compound?
A: 1.9 days

Q: `CC1(C)N=C(N)N=C(N)N1c1ccc(CCc2ccc(N3C(N)=NC(N)=NC3(C)C)cc2)cc1.Cl.Cl` was tested. Which Toxic [30] did it give?
A: 3

Q: What about the “Delta MST” value [31] of the same compound?
A: 3.2 days

Q: And the “Delta MST” value [3]?
A: 7.7 days

Q: And the “Delta MST” value [19]?
A: 3.4 days

Q: And the Cures [4]?
A: 4

Q: And the “Delta MST” value [32]?
A: 3.8 days

Q: And the Cures [33]?
A: 5

Q: What about the “Delta MST” value [6] of the same compound?
A: 7.8 days

Q: What about the “Delta MST” value [34] of the same compound?
A: 0.2 days

Q: What about the Cures [7] of the same compound?
A: 4

Q: What about the Cures [13] of the same compound?
A: 3

Q: What about the Cures [14] of the same compound?
A: 4

Q: What does the source list for `CC1(C)N=C(N)N=C(N)N1c1ccc(CCc2cccc(N3C(N)=NC(N)=NC3(C)C)c2)cc1.Cl.Cl`?
A: Cures [9]: 1; Delta MST [35]: 3.7 days; Cures [36]: 1; Delta MST [37]: 1.8 days; Toxic [38]: 1; Delta MST [17]: 1 days; Delta MST [39]: 0.2 days; Delta MST [19]: 1.7 days; Toxic [40]: 5; Toxic [41]: 1; Delta MST [28]: 0 days; Delta MST [29]: 0.4 days
